Results as given in ChEMBL document CHEMBL1146753, “Tetrahydroisoquinolines as subtype selective estrogen agonists/antagonists” (Bioorg Med Chem Lett, 2004).

test system: MCF7; assay: Inhibitory concentration required for antagonistic activity in MCF-7 cell lines derived from breast tumors that predominantly express ER-alpha; assay type: functional, cell-based; conditions: Homo sapiens

SMILES | IC50 [nM]
O=S(=O)(c1cccc2ccccc12)N1CCc2cc(O)ccc2C1c1ccc(OCCN2CCCC2)cc1 (stereo unspecified) | 51.3
O=C(N1CCc2cc(O)ccc2C1c1ccc(OCCN2CCCC2)cc1)C(F)(F)F (stereo unspecified) | 86.6
Cc1ccc(S(=O)(=O)N2CCc3cc(O)ccc3C2c2ccc(OCCN3CCCC3)cc2)cc1 (stereo unspecified) | 29.8

test system: MCF7; assay: Percent agonistic activity in MCF-7 cell lines derived from breast tumors that predominantly express ER-alpha; assay type: functional, Homo sapiens; conditions: not given
Summary of the method: (§1)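 MCF7 cells plated at 6000/well in IMDM with 5% FBS and attached overnight. Steroid-depleted over 48 h with two changes of medium containing 5% charcoal-dextran stripped FBS. Compounds given as log dilutions from 10^-13 to 10^-6 M in 0.1% DMSO, 8 replicate wells each. Medium and compound renewed at day 4. DNA content measured by Hoechst 33258 after 7 days total exposure.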

SMILES | Activity [%]
Oc1ccc2c(c1)CCN(c1ccccc1)C2C1CCCCC1 (stereo unspecified) | 93

target: Estrogen receptor beta (Homo sapiens, UniProt Q92731); assay: In vitro concentration required to inhibit [3H]estradiol binding to human estrogen receptor beta expressed in 293T cells; assay type: cell-based; conditions: not given
Summary of the method: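 Increasing competitor concentrations from DMSO stocks. Incubated 16 h at 4 °C. Dextran-coated charcoal for 15 min at room temperature, then centrifuged. Supernatant counted by scintillation. Means of ≥3 experiments.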

Chain of Estrogen receptor beta (Q92731 whole entry): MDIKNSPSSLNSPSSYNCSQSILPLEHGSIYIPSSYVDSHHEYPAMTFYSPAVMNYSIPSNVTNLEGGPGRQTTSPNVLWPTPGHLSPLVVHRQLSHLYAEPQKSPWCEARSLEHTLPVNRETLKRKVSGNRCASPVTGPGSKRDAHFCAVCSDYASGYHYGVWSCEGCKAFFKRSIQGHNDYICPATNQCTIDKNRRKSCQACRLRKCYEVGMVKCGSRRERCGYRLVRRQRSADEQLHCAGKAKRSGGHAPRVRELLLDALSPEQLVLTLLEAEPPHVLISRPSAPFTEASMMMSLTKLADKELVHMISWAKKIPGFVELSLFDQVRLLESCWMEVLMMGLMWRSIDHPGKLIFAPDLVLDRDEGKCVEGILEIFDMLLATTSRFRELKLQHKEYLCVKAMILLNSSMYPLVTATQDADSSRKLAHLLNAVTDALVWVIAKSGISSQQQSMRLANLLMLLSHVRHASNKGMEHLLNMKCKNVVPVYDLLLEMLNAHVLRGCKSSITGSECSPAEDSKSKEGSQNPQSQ

SMILES | IC50 [nM]
O=C(N1Cc2cc(O)ccc2C(c2ccc(O)cc2)C1)C(F)(F)F (stereo unspecified) | 11.4
O=S(=O)(c1ccccc1)N1Cc2cc(O)ccc2C(c2ccc(O)cc2)C1 (stereo unspecified) | 41.7
O=C(/C=C/c1ccc(N2CCc3cc(O)ccc3C2c2ccccc2)cc1)N1CCOCC1 (stereo unspecified) | 4.8
Oc1ccc2c(c1)CCN(c1ccccc1)C2c1cccs1 (stereo unspecified) | 26.3
O=S(=O)(c1cccc2ccccc12)N1CCc2cc(O)ccc2C1c1ccc(OCCN2CCCC2)cc1 (stereo unspecified) | 21.3
O=S(=O)(c1cccc2ccccc12)N1Cc2cc(O)ccc2C(c2ccc(O)cc2)C1 (stereo unspecified) | 10.7
CCCc1ccc(S(=O)(=O)N2CCc3cc(O)ccc3C2c2ccc(OCCN3CCCC3)cc2)cc1 (stereo unspecified) | 133
O=C(N1CCc2cc(O)ccc2C1c1ccccc1)C(F)(F)F (stereo unspecified) | 27.4
O=C(N1CCc2cc(O)ccc2C1c1ccc(Br)cc1)C(F)(F)F (stereo unspecified) | 22
CCOC(=O)N1CCc2cc(O)ccc2C1c1ccc(OCCN2CCCC2)cc1 (stereo unspecified) | 293
Oc1ccc2c(c1)CCN(c1ccccc1)C2C1CCCCC1 (stereo unspecified) | 99
O=S(=O)(c1ccc2ccccc2c1)N1CCc2cc(O)ccc2C1c1ccc(OCCN2CCCC2)cc1 (stereo unspecified) | 1080
Oc1ccc2c(c1)CCN(c1ccccc1)C2Cc1ccccc1 (stereo unspecified) | 66.4
Oc1ccc2c(c1)CCN(c1ccccc1)C2CC1CCCCC1 (stereo unspecified) | 295
O=C(N1CCc2cc(O)ccc2[C@@H]1c1ccc(O)cc1)C(F)(F)F | > 3200
CC(C)C1c2ccc(O)cc2CCN1c1ccccc1 (stereo unspecified) | 180
Oc1ccc2c(c1)CCN(Cc1ccc3c(c1)OCO3)C2c1ccc(OCCN2CCCC2)cc1 (stereo unspecified) | 220
Oc1ccc2c(c1)CCN(Cc1ccccc1)C2c1ccc(OCCN2CCCC2)cc1 (stereo unspecified) | 42.2
Oc1ccc2c(c1)CCN(c1ccccc1)C2c1ccc(OCCN2CCCC2)cc1 (stereo unspecified) | 22.2
O=C(N1CCc2cc(O)ccc2C1c1cccs1)C(F)(F)F (stereo unspecified) | 63.5
O=C(N1CCc2cc(O)ccc2C1c1ccc(OCCN2CCCC2)cc1)C(F)(F)F (stereo unspecified) | 93.3
O=C(c1ccccc1)N1Cc2cc(O)ccc2C(c2ccc(O)cc2)C1 (stereo unspecified) | 27.9
Cc1ccc(S(=O)(=O)N2CCc3cc(O)ccc3C2c2ccc(OCCN3CCCC3)cc2)cc1 (stereo unspecified) | 71.2
Oc1ccc(C2CN(Cc3ccccc3)Cc3cc(O)ccc32)cc1 (stereo unspecified) | 13.1
Oc1ccc2c(c1)CCN(c1ccccc1)C2c1ccccc1 (stereo unspecified) | 48.8
O=C(c1ccccc1)N1CCc2cc(O)ccc2C1c1ccc(OCCN2CCCC2)cc1 (stereo unspecified) | 2250
O=S(=O)(c1ccccc1)N1CCc2cc(O)ccc2C1c1ccc(OCCN2CCCC2)cc1 (stereo unspecified) | 18.5
CN(C)C(=O)/C=C/c1ccc(N2CCc3cc(O)ccc3C2c2ccccc2)cc1 (stereo unspecified) | 8.7
O=C(N1CCc2cc(O)ccc2[C@H]1c1ccc(O)cc1)C(F)(F)F | 8.9

test system: MCF7; assay: Percent inhibition of antagonistic activity in MCF-7 cell lines derived from breast tumors that predominantly express ER-alpha; assay type: functional, Homo sapiens; conditions: not given

SMILES | Inhibition [%]
O=S(=O)(c1cccc2ccccc12)N1CCc2cc(O)ccc2C1c1ccc(OCCN2CCCC2)cc1 (stereo unspecified) | 96
O=C(N1CCc2cc(O)ccc2C1c1ccc(OCCN2CCCC2)cc1)C(F)(F)F (stereo unspecified) | 83
Cc1ccc(S(=O)(=O)N2CCc3cc(O)ccc3C2c2ccc(OCCN3CCCC3)cc2)cc1 (stereo unspecified) | 66

test system: MCF7; assay: Effective concentration required for agonistic activity in MCF-7 cell lines derived from breast tumors that predominantly express ER-alpha; assay type: functional, cell-based; conditions: Homo sapiens; summary of the method: as §1

SMILES | EC50 [nM]
Oc1ccc2c(c1)CCN(c1ccccc1)C2C1CCCCC1 (stereo unspecified) | 11.1

target: T1, Estrogen receptor (Homo sapiens, UniProt P03372); assay: In vitro concentration required to inhibit [3H]estradiol binding to human estrogen receptor alpha expressed in 293T cells; assay type: cell-based; conditions: not given
T1 sequence (P03372 whole entry): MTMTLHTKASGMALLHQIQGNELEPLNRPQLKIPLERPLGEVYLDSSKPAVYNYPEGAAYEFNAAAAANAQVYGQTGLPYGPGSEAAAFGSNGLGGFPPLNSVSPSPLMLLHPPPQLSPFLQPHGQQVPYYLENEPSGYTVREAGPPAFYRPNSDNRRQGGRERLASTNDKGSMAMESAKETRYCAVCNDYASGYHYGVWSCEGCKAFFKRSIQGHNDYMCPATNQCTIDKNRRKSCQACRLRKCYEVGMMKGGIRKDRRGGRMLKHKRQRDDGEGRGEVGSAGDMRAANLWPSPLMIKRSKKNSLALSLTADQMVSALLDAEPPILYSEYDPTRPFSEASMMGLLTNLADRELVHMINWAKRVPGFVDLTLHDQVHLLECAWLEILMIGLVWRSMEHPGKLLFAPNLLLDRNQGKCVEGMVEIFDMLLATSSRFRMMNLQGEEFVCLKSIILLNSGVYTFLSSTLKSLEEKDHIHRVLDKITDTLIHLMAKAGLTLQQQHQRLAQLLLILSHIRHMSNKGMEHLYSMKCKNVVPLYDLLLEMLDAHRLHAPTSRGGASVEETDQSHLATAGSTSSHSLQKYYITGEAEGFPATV

SMILES | IC50 [nM]
O=C(N1Cc2cc(O)ccc2C(c2ccc(O)cc2)C1)C(F)(F)F (stereo unspecified) | 123
O=S(=O)(c1ccccc1)N1Cc2cc(O)ccc2C(c2ccc(O)cc2)C1 (stereo unspecified) | 120
O=C(/C=C/c1ccc(N2CCc3cc(O)ccc3C2c2ccccc2)cc1)N1CCOCC1 (stereo unspecified) | 5.9
Oc1ccc2c(c1)CCN(c1ccccc1)C2c1cccs1 (stereo unspecified) | 50
O=S(=O)(c1cccc2ccccc12)N1CCc2cc(O)ccc2C1c1ccc(OCCN2CCCC2)cc1 (stereo unspecified) | 5.6
O=S(=O)(c1cccc2ccccc12)N1Cc2cc(O)ccc2C(c2ccc(O)cc2)C1 (stereo unspecified) | 28
CCCc1ccc(S(=O)(=O)N2CCc3cc(O)ccc3C2c2ccc(OCCN3CCCC3)cc2)cc1 (stereo unspecified) | 29.4
O=C(N1CCc2cc(O)ccc2C1c1ccccc1)C(F)(F)F (stereo unspecified) | 235
O=C(N1CCc2cc(O)ccc2C1c1ccc(Br)cc1)C(F)(F)F (stereo unspecified) | 165
CCOC(=O)N1CCc2cc(O)ccc2C1c1ccc(OCCN2CCCC2)cc1 (stereo unspecified) | 44.3
Oc1ccc2c(c1)CCN(c1ccccc1)C2C1CCCCC1 (stereo unspecified) | 29.8
O=S(=O)(c1ccc2ccccc2c1)N1CCc2cc(O)ccc2C1c1ccc(OCCN2CCCC2)cc1 (stereo unspecified) | 112
Oc1ccc2c(c1)CCN(c1ccccc1)C2Cc1ccccc1 (stereo unspecified) | 6.7
Oc1ccc2c(c1)CCN(c1ccccc1)C2CC1CCCCC1 (stereo unspecified) | 53.1
O=C(N1CCc2cc(O)ccc2[C@@H]1c1ccc(O)cc1)C(F)(F)F | > 3200
CC(C)C1c2ccc(O)cc2CCN1c1ccccc1 (stereo unspecified) | 42.7
Oc1ccc2c(c1)CCN(Cc1ccc3c(c1)OCO3)C2c1ccc(OCCN2CCCC2)cc1 (stereo unspecified) | 9.2
Oc1ccc2c(c1)CCN(Cc1ccccc1)C2c1ccc(OCCN2CCCC2)cc1 (stereo unspecified) | 4.7
Oc1ccc2c(c1)CCN(c1ccccc1)C2c1ccc(OCCN2CCCC2)cc1 (stereo unspecified) | 11.5
O=C(N1CCc2cc(O)ccc2C1c1cccs1)C(F)(F)F (stereo unspecified) | 385
O=C(N1CCc2cc(O)ccc2C1c1ccc(OCCN2CCCC2)cc1)C(F)(F)F (stereo unspecified) | 28.7
O=C(c1ccccc1)N1Cc2cc(O)ccc2C(c2ccc(O)cc2)C1 (stereo unspecified) | 160
Cc1ccc(S(=O)(=O)N2CCc3cc(O)ccc3C2c2ccc(OCCN3CCCC3)cc2)cc1 (stereo unspecified) | 24.8
Oc1ccc(C2CN(Cc3ccccc3)Cc3cc(O)ccc32)cc1 (stereo unspecified) | 20.1
Oc1ccc2c(c1)CCN(c1ccccc1)C2c1ccccc1 (stereo unspecified) | 30.7
O=C(c1ccccc1)N1CCc2cc(O)ccc2C1c1ccc(OCCN2CCCC2)cc1 (stereo unspecified) | 562
O=S(=O)(c1ccccc1)N1CCc2cc(O)ccc2C1c1ccc(OCCN2CCCC2)cc1 (stereo unspecified) | 5.2
CN(C)C(=O)/C=C/c1ccc(N2CCc3cc(O)ccc3C2c2ccccc2)cc1 (stereo unspecified) | 8
O=C(N1CCc2cc(O)ccc2[C@H]1c1ccc(O)cc1)C(F)(F)F | 53.6
